Assay outcomes (PubChem)
NR2E3 ag-1 = activates human NR2E3 receptor | Q9Y5X4 | CHO-S Gal4-NCOR/VP16-NR2E3 two-hybrid, luciferase | inhibition of corepressor binding, % at 3.98 µM | 0.35% of 360,000 active;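 active = inhibition above the mean of all tested compounds plus 3 SD, cut at about 70% in these data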;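 also: 0% = DMSO with NR2E3 transfected cells and 100% = cells lacking NR2E3 construct; higher means lower luciferase signal from less NR2E3 corepressor binding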
PG9 binder = binds the HIV-1 gp120 antibody PG9; inhibition, % at 6.7 µM; TR-FRET gp120-PG9 antibody binding; 0.43% of 360,000 active; AID 624416; in the data active = inhibition above about 8.5%
NR1D1 modulator = modulates human Rev-erb alpha binding to DNA; P20393; AID 1259318; 0.79% of 370,000 active; activity, % at 10 µM; Rev-erbα–FITC-DNA binding, fluorescence polarization, 90 min;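 active = activity above about 14%, limit read from the data; passing the limit was not always enough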;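 also: 0% = DMSO wells with 35 nM protein and 100% = DMSO wells with 750 nM protein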
Target sequence (P20393 whole entry, looked up): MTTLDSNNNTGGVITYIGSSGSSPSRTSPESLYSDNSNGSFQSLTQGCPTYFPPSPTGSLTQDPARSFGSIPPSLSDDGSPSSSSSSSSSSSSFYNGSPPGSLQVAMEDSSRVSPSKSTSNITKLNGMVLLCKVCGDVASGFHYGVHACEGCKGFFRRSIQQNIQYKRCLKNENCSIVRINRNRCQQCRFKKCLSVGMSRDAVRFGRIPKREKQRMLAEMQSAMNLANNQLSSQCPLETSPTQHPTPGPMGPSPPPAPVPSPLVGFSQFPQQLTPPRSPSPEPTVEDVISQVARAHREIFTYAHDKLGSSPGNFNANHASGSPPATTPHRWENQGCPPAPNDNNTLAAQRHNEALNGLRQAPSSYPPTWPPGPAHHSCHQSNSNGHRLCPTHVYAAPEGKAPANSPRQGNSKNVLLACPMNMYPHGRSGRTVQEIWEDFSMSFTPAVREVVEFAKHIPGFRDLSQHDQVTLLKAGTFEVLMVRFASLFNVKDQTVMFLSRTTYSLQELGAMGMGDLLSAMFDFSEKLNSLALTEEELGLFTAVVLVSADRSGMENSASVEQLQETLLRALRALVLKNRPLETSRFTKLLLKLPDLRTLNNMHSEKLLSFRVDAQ
NR2E3 ag-2 = activates human photoreceptor nuclear receptor NR2E3 | Q9Y5X4 | GST-NR2E3/biotin-RetCOR TR-FRET, 1536-well | inhibition of corepressor binding, % at 4.78 µM | 0.12% of 320,000 active;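 active = percent inhibition above the cutoff of mean plus 3 SD of all tested compounds, set per screening campaign, cut at about 20% in these data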;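 also: 0% = DMSO wells and 100% = biotin wells as full block of FRET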
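Material: NR2E3–RetCOR corepressor complex | Quantity: 1.35 nM GST-tagged NR2E3 final | Schedule: 5 h at 4 °C | Replication: Singlicate compound wells | Reagent: RetCOR corepressor, biotinylated, 7 nM | Controls: Biotin wells as high control, 0.6% DMSO wells as low control | Signal: TR-FRET, Eu(K)-anti-GST donor, streptavidin-D2 acceptor, ex 340, em 617/671 nm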
rCAG binder = molecules binding r(CAG) RNA repeats | r(CAG) RNA repeat, TO-PRO-1 dye displacement fluorescence | inhibition, % at 3 µM | 1.3% of 370,000 active;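 active = inhibition above the plate cutoff, the mean of all test compounds on that plate plus 3 SD, cut at about 35% in these data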;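 also: 0% = DMSO alone and 100% = 100 µM mitoxantrone as full dye displacement; higher means more dye released from RNA so lower well fluorescence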
NR2E3 ag confirm = NR2E3 agonism confirmed in two-hybrid assay. 51% of 2,300 active. shares compounds with NR2E3 ag-1. CHO-S mammalian two-hybrid NR2E3-NCOR, luciferase luminescence. inhibition, % at 3.98 µM;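 active = average inhibition above a cutoff equal to the mean inhibition of all tested compounds plus one SD, cut at about 70% in these data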;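 also: 0% = DMSO in NR2E3 cells and 100% = DMSO in cells lacking NR2E3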
GAL4-VP16 luc = GAL4-VP16 reporter inhibition in NR2E3 agonist counterscreen; inhibition, % at 3.98 µM; 29% of 2,300 active; CHO-S GAL4-VP16 luciferase reporter, luminescence; shares compounds with NR2E3 ag-1;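 active = mean inhibition above a cutoff equal to the average over all tested compounds plus one standard deviation, cut at about 70% in these data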;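 also: luciferase from a UAS reporter driven by GAL4-VP16 transactivation; 0% = DMSO with VP16-transfected cells and 100% = DMSO with cells lacking VP16; higher means less reporter light so more repression of VP16 activity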
Active calls of the source: *. Compounds with a hit are over-represented: about 2.6% of the library has one in this group of screens.

Results for C=CCn1c(O)c(N=NC(=S)Nc2cccc(C)c2)c2ccccc21 ?
NR2E3 ag-1: 79.8*; PG9 binder: 0.2; NR1D1 modulator: 3.1; NR2E3 ag-2: -4.2; rCAG binder: 17.8; NR2E3 ag confirm: 27.6; GAL4-VP16 luc: 42.3

Results for C/C(=N\NC(=S)NCc1ccccc1)c1ccc2ccccc2c1 ?
NR2E3 ag-1: 58.2; PG9 binder: -1.3; NR1D1 modulator: 3.8; NR2E3 ag-2: 1.9; rCAG binder: 9.5; NR2E3 ag confirm: -28.4; GAL4-VP16 luc: -56.5

What do the screens show for `CC(C)(C)c1ccc(OCCCN2CCC(C(O)(c3ccccc3)c3ccccc3)CC2)cc1`?
NR1D1 modulator: -0.8; rCAG binder: 3.9

How did CN=c1scc(C)n1/N=C/c1ccc(O)c(O)c1O do in these assays?
NR2E3 ag-1: -35.3; PG9 binder: -24.6; NR1D1 modulator: -16.2; NR2E3 ag-2: 1.1; rCAG binder: 21.9

What do the screens show for `O=C(C1CC1)N1CCc2cc(S(=O)(=O)NCC3COc4ccccc4O3)ccc21` (stereo not given)?
NR2E3 ag-1: 55.6; PG9 binder: -0.6; NR1D1 modulator: 1.9; NR2E3 ag-2: 2.4; rCAG binder: 3.6; NR2E3 ag confirm: 54.4; GAL4-VP16 luc: 55.3

Results for Cc1ccc2c(c1)c1c3n2CCN(C(=O)C2CC2)C3CCC1 (stereo not given) ?
NR2E3 ag-1: -46.5; PG9 binder: -2.4; NR1D1 modulator: -7.1; NR2E3 ag-2: 1.8; rCAG binder: 8.3

How did COc1ccc2oc(C(=O)OCC(=O)N3CCN(S(=O)(=O)c4ccccc4)CC3)c(C)c2c1 do in these assays?
NR2E3 ag-1: 50.6; PG9 binder: -1.0; NR1D1 modulator: 0.0; NR2E3 ag-2: -6.4; rCAG binder: 6.8; NR2E3 ag confirm: 90.1*; GAL4-VP16 luc: 71.5*

Results for Cc1ccccc1NC(=O)c1cccc2nc3ccccc3nc12 ?
NR2E3 ag-1: 80.3*; PG9 binder: -1.9; NR1D1 modulator: 0.4; NR2E3 ag-2: 0.3; rCAG binder: 6.1; NR2E3 ag confirm: 96.4*; GAL4-VP16 luc: 67.0

Results for Cc1ccc(NC(=O)NC2CC(=O)N(c3ccc4c(c3)OCCO4)C2)cc1C (stereo not given) ?
NR2E3 ag-1: 54.5; PG9 binder: 0.6; NR1D1 modulator: 2.0; NR2E3 ag-2: -3.0; rCAG binder: -0.6; NR2E3 ag confirm: 32.4; GAL4-VP16 luc: 6.3

What do the screens show for `Cc1ccc(SCCNC(=S)Nc2cc(C)cc(C)c2)cc1`?
NR2E3 ag-1: 55.0; PG9 binder: -1.5; NR1D1 modulator: 3.0; NR2E3 ag-2: -0.3; rCAG binder: -1.7; NR2E3 ag confirm: 18.9; GAL4-VP16 luc: 29.0

What do the screens show for `Cc1ccc(C(=O)NC2CCCC2)cc1S(=O)(=O)N1CCCCC1`?
NR2E3 ag-1: -21.9; PG9 binder: -2.3; NR1D1 modulator: -5.2; NR2E3 ag-2: 1.9; rCAG binder: -4.8

How did CCc1cc2c3c(c(=O)oc2cc1O)CCCC3 do in these assays?
NR2E3 ag-1: -11.1; PG9 binder: -0.2; NR1D1 modulator: -3.6; NR2E3 ag-2: -2.2; rCAG binder: 3.9

How did O=S(=O)(c1cccc(Br)c1)N1CCN(c2ccnc3cc(Cl)ccc23)CC1 do in these assays?
NR2E3 ag-1: 64.4; PG9 binder: -3.2; NR1D1 modulator: 8.2; NR2E3 ag-2: -1.3; rCAG binder: 3.3; NR2E3 ag confirm: 64.6; GAL4-VP16 luc: 60.0

What do the screens show for `CCCCCCCCCn1c2c(c(=N)c3c1CCC3)CCCC2`?
NR2E3 ag-1: 95.2*; NR2E3 ag confirm: 98.5*; GAL4-VP16 luc: 96.1*

How did O=C(Nc1cccc(C(F)(F)F)c1)C1CCN(S(=O)(=O)c2ccc(N3CCCC3=O)cc2)CC1 do in these assays?
NR2E3 ag-1: 84.7*; PG9 binder: -1.5; NR1D1 modulator: -3.8; NR2E3 ag-2: 4.7; rCAG binder: 6.1; NR2E3 ag confirm: 90.3*; GAL4-VP16 luc: 67.6

How did Clc1ccc(-n2ncc3c(N4CCCCCC4)ncnc32)cc1 do in these assays?
NR2E3 ag-1: 86.5*; PG9 binder: 1.0; NR1D1 modulator: -5.2; NR2E3 ag-2: 10.2; rCAG binder: 2.0; NR2E3 ag confirm: 83.2*; GAL4-VP16 luc: 47.6

Results for COCCNC(=O)CSCc1nc(-c2ccc(SC)cc2)oc1C ?
NR2E3 ag-1: 92.1*; PG9 binder: 3.0; NR1D1 modulator: -2.0; NR2E3 ag-2: 2.6; rCAG binder: -2.8; NR2E3 ag confirm: 84.6*; GAL4-VP16 luc: 86.2*

What do the screens show for `Cc1nc(NCCc2ccccc2)c2nnn(Cc3ccccc3)c2n1`?
NR2E3 ag-1: -12.0; PG9 binder: 4.1; NR1D1 modulator: 3.2; NR2E3 ag-2: -1.6; rCAG binder: -1.0

Results for CC(C)Cc1ccc(CC(=O)O)cc1 ?
NR1D1 modulator: -2.2

How did O=C(C[C@@H]1C/C=C\CC[C@H](Cc2ccc(F)cc2)C(=O)OC[C@@H]2CCCN2C1=O)NCCO do in these assays?
NR2E3 ag-1: -24.2; PG9 binder: -0.7; NR1D1 modulator: -2.2; rCAG binder: -8.4

How did CC(C)(C)c1ccc(-c2noc(CCC(=O)NCC3CCCO3)n2)cc1 (stereo not given) do in these assays?
NR2E3 ag-1: 83.0*; PG9 binder: 0.0; NR1D1 modulator: 0.7; NR2E3 ag-2: 2.5; rCAG binder: -3.5; NR2E3 ag confirm: 72.6*; GAL4-VP16 luc: 69.5

How did Cc1ccc(S(=O)(=O)CC2CSc3nc4ccccc4n32)cc1 (stereo not given) do in these assays?
NR2E3 ag-1: 74.5*; PG9 binder: -1.3; NR1D1 modulator: -0.3; NR2E3 ag-2: -1.2; rCAG binder: -4.5; NR2E3 ag confirm: 93.0*; GAL4-VP16 luc: 69.7

How did CC(=O)c1ccc(OCC(=O)OCc2cc(-c3ccco3)on2)cc1 do in these assays?
NR2E3 ag-1: -4.9; PG9 binder: 1.3; NR1D1 modulator: -5.5; NR2E3 ag-2: 1.6; rCAG binder: 7.6

What do the screens show for `COc1ccc(NC2c3ccccc3C(=O)N2Cc2ccccc2Cl)cc1OC` (stereo not given)?
NR2E3 ag-1: 69.2; PG9 binder: -2.1; NR1D1 modulator: 0.0; NR2E3 ag-2: -0.8; rCAG binder: -1.6; NR2E3 ag confirm: 71.2*; GAL4-VP16 luc: -7.8

How did CCc1ccc(CNC(=O)c2cc3c(C)nc4ccccc4c3o2)cc1 do in these assays?
NR2E3 ag-1: 93.6*; PG9 binder: -1.8; NR1D1 modulator: 0.4; NR2E3 ag-2: -3.6; rCAG binder: 1.8; NR2E3 ag confirm: 95.2*; GAL4-VP16 luc: 86.5*

How did C=CCCC(=O)N1C[C@H]2CON(C)[C@H]2C[C@H]1c1cccc(Br)c1 do in these assays?
NR2E3 ag-1: -20.3; PG9 binder: -0.2; NR1D1 modulator: 1.3; rCAG binder: 0.1

What do the screens show for `O=C(COC(=O)c1cc(S(=O)(=O)N2CCCC2)ccc1O)Nc1ccc(F)cc1F`?
NR2E3 ag-1: 15.5; PG9 binder: -0.2; NR1D1 modulator: 0.3; rCAG binder: 8.5
